Data as given in PMC11463018 (Journal of Enzyme Inhibition and Medicinal Chemistry, 2024).

How the values were obtained:
JAK1 = JAK1 (Homo sapiens, UniProt P23458); test: Kinase inhibition assay; assay type: biochemical
JAK3 = JAK3 (Homo sapiens, UniProt P52333); test: Kinase inhibition assay; assay type: biochemical
TYK2 = TYK2 (Homo sapiens, UniProt P29597); test: Kinase inhibition assay; assay type: biochemical
HDAC4 = HDAC4 (Homo sapiens, UniProt P56524); test: In vitro HDAC enzyme assay; assay type: biochemical
Sequence of HDAC4 (P56524 whole entry): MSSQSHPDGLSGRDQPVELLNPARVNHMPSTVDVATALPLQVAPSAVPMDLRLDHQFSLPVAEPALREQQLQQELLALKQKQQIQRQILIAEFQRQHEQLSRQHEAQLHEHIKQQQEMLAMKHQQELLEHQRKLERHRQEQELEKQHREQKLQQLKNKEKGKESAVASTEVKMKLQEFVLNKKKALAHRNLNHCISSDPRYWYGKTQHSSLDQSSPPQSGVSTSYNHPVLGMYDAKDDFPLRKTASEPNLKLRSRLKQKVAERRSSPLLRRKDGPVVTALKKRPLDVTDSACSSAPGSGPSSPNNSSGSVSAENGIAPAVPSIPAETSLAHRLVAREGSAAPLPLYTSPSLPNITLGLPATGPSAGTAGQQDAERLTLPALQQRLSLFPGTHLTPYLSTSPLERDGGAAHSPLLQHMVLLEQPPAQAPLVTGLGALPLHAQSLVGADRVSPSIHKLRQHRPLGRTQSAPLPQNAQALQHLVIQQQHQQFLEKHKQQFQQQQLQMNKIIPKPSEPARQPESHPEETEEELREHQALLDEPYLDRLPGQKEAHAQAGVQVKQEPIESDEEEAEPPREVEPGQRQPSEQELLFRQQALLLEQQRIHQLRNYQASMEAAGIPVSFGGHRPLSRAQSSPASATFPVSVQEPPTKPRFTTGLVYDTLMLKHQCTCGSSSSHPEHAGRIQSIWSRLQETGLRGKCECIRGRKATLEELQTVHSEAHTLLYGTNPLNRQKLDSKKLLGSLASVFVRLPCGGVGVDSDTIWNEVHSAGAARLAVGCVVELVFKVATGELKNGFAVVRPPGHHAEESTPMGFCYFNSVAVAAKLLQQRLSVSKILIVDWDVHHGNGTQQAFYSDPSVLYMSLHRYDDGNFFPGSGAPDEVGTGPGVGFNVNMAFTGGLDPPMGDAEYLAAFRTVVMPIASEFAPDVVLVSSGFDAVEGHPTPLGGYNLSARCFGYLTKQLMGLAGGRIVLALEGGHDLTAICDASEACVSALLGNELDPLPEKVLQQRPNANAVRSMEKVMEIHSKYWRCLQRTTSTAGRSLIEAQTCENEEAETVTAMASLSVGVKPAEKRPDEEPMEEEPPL

HDAC5 = HDAC5 (Homo sapiens, UniProt Q9UQL6); test: In vitro HDAC enzyme assay; assay type: biochemical
Sequence of HDAC5 (Q9UQL6 whole entry): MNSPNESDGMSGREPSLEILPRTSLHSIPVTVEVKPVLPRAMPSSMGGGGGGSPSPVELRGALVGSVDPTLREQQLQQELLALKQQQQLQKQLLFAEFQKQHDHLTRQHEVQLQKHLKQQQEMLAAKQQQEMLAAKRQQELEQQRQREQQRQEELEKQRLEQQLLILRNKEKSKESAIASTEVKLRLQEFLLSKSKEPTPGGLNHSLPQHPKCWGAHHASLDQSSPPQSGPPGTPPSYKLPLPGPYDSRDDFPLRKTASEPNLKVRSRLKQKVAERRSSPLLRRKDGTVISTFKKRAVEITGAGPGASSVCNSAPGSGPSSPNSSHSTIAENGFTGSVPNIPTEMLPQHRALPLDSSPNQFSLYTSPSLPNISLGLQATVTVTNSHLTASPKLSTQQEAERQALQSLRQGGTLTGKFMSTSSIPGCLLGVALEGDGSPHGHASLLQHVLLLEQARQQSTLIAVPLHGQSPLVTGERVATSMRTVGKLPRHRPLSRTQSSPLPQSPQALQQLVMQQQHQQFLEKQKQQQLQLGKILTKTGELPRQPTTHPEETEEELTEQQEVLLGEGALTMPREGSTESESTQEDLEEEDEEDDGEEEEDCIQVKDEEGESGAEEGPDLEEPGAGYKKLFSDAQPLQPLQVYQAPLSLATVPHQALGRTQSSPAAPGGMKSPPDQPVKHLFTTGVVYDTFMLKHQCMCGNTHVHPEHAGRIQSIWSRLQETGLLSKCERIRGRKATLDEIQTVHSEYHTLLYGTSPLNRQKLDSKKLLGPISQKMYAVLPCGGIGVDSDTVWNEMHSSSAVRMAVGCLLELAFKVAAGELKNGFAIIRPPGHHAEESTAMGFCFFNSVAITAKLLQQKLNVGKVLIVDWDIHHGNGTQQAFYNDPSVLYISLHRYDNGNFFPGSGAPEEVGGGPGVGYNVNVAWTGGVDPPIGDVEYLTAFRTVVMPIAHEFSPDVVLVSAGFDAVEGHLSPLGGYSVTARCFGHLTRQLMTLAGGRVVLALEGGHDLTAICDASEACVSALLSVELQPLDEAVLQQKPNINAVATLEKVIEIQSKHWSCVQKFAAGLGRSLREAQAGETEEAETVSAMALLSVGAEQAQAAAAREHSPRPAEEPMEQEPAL

HDAC7 = HDAC7 (Homo sapiens, UniProt Q8WUI4); test: In vitro HDAC enzyme assay; assay type: biochemical
HDAC8 = HDAC8 (Homo sapiens, UniProt Q9BY41); test: In vitro HDAC enzyme assay; assay type: biochemical
HDAC11 = HDAC11 (Homo sapiens, UniProt Q96DB2); test: In vitro HDAC enzyme assay; assay type: biochemical
Sequence of HDAC11 (Q96DB2 whole entry): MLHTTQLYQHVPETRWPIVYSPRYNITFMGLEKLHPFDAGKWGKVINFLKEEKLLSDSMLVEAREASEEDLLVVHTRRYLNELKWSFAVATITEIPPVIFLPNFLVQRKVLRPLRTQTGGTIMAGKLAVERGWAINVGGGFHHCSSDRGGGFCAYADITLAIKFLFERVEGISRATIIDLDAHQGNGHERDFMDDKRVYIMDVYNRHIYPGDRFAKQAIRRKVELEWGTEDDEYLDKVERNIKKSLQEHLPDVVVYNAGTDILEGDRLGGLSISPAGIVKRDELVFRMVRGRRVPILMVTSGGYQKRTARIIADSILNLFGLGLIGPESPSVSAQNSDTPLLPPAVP

MDA-MB-231 = test: cells; assay type: cell-based; conditions: Homo sapiens, MDA-MB-231, read-out: Antiproliferative effect IC50, MDA-MB-231
RPMI-8226 [1] = test: cells; assay type: cell-based; conditions: Homo sapiens, RPMI-8226, read-out: Antiproliferative effect IC50, RPMI-8226
RPMI-8226 cells = test: Apoptosis assay; assay type: cell-based, human; conditions: 1 μM, 48 h, flow cytometry
[2] = Microsomal stability assay; assay type: in vitro ADME; conditions: human, human liver microsomes, pH 7.4
Method in brief: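 Human liver microsomes at 0.8 mg/mL, with magnesium chloride and potassium phosphate buffer (pH 7.4), incubated with test compound at 0.5 μM. Mix prewarmed 5 min at 37 °C, then started with NADPH. Stopped at 0, 5, 10, 15, 30, 60 or 90 min with ice-cold ethyl acetate, spun 4000 rpm for 10 min at 4 °C. Supernatant analysed by LC-MS/MS and half-life determined.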

HL60 = test: NCI-60 screening, HL60; assay type: cell-based; conditions: Homo sapiens, HL-60, read-out: GI50, HL60
K-562 = test: NCI-60 screening, K-562; assay type: cell-based; conditions: Homo sapiens, K562, read-out: GI50, K-562
RPMI-8226 [3] = test: NCI-60 screening, RPMI-8226; assay type: cell-based; conditions: Homo sapiens, RPMI-8226, read-out: GI50, RPMI-8226
SR = test: NCI-60 screening, SR; assay type: cell-based; conditions: Homo sapiens, read-out: GI50, SR
EKVX = test: NCI-60 screening, EKVX; assay type: cell-based; conditions: Homo sapiens, read-out: GI50, EKVX
NCI-H522 = test: NCI-60 screening, NCI-H522; assay type: cell-based; conditions: Homo sapiens, NCI-H522, read-out: GI50, NCI-H522
HCT-15 = test: NCI-60 screening, HCT-15; assay type: cell-based; conditions: Homo sapiens, HCT-15, read-out: GI50, HCT-15
SNB-19 = test: NCI-60 screening, SNB-19; assay type: cell-based; conditions: Homo sapiens, SNB-19, read-out: GI50, SNB-19
LOX IMVI = test: NCI-60 screening, LOX IMVI; assay type: cell-based; conditions: Homo sapiens, read-out: GI50, LOX IMVI
MALME-3M = test: NCI-60 screening, MALME-3M; assay type: cell-based; conditions: Homo sapiens, read-out: GI50, MALME-3M
SK-MEL-2 = test: NCI-60 screening, SK-MEL-2; assay type: cell-based; conditions: Homo sapiens, SK-MEL-2, read-out: GI50, SK-MEL-2
UACC-257 = test: NCI-60 screening, UACC-257; assay type: cell-based; conditions: Homo sapiens, UACC-257, read-out: GI50, UACC-257
OVCAR-3 = test: NCI-60 screening, OVCAR-3; assay type: cell-based; conditions: Homo sapiens, OVCAR-3, read-out: GI50, OVCAR-3

Sequence of TYK2 (P29597 whole entry): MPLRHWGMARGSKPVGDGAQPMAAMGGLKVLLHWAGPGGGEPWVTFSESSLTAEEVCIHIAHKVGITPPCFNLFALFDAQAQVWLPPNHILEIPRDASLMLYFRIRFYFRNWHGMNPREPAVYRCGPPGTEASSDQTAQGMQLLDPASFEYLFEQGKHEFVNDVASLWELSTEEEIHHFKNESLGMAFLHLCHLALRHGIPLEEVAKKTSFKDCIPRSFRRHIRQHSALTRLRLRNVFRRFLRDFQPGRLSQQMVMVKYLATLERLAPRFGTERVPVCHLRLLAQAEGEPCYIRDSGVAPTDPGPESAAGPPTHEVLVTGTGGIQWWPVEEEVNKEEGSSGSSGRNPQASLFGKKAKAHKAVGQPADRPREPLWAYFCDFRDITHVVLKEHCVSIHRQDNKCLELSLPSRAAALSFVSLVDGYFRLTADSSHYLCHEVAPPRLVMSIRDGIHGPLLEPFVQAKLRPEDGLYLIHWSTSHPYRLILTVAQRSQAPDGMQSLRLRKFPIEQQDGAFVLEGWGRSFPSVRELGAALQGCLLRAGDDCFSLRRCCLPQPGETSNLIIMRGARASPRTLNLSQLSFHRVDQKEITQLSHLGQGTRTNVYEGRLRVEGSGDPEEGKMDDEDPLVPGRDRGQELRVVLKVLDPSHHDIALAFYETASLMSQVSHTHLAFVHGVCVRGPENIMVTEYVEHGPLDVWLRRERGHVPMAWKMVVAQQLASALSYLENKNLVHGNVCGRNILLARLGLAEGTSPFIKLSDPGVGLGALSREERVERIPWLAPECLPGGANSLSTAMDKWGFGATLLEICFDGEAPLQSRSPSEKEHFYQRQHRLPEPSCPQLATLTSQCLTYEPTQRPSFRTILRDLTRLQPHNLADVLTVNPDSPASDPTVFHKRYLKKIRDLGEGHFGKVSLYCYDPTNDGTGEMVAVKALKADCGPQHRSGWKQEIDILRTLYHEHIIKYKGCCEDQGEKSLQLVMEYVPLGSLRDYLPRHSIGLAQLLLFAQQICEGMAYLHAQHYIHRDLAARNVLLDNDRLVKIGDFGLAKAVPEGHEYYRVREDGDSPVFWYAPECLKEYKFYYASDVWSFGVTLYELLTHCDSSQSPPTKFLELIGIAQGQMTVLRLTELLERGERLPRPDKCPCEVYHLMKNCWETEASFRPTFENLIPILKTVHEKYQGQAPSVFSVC
Sequence of JAK3 (P52333 whole entry): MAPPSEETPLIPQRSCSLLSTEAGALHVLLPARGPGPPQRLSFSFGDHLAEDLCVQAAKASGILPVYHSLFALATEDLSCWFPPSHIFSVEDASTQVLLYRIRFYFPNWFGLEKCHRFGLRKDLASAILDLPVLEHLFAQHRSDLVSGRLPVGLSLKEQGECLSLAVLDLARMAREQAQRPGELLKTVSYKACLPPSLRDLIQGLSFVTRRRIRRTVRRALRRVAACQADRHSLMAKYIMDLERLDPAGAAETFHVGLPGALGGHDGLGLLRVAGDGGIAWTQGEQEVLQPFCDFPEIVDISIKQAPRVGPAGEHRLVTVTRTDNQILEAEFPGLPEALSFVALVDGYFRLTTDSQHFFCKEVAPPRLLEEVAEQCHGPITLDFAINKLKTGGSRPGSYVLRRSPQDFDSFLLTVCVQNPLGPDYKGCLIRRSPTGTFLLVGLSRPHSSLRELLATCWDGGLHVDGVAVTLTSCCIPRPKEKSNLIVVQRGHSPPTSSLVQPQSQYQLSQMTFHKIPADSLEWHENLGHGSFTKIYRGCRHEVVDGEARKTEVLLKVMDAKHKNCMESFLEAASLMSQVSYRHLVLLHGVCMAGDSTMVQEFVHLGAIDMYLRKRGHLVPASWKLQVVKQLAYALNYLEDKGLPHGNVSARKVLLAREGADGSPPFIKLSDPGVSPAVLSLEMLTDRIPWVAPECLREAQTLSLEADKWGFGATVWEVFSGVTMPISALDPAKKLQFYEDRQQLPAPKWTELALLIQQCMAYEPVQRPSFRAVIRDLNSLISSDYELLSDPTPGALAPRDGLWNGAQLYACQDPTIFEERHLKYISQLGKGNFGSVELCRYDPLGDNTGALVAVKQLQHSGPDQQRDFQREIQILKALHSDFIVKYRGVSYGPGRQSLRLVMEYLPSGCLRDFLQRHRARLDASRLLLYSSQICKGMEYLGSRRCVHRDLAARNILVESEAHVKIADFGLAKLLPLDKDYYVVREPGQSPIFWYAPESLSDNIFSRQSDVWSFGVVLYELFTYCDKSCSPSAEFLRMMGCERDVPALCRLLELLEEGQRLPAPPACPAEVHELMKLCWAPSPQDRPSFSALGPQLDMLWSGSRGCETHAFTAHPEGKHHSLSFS

O=C(NO)c1ccc(CNc2nc3cccc(-c4ccc5c(c4)OCO5)n3n2)cc1 [Compound 19, 4-(((5-(Benzo[d][1, 3]dioxol-5-yl)-[1,2, 4]triazolo[1,5-a]pyridin-2-yl)amino)methyl)-N-hydroxybenzamide]
IC50 (JAK1): 165 ± 13 nM | IC50 (JAK3): > 10000 nM | JAK3 IC50 (JAK3; duplicate, SD <15%): very poor inhibitory activities | IC50 (TYK2): 860 ± 33 nM | TYK2 IC50 (TYK2; duplicate, SD <15%): very poor inhibitory activities | IC50 (HDAC4): > 50000 nM | HDAC4 IC50 (HDAC4; duplicate, SD <15%): no activity | IC50 (HDAC5): > 50000 nM | HDAC5 IC50 (HDAC5; duplicate, SD <15%): no activity | IC50 (HDAC7): 715 ± 33.5 nM | IC50 (HDAC8): 640 ± 28.3 nM | IC50 (HDAC11): 1400 ± 102 nM | IC50 (MDA-MB-231): 750 ± 30 nM | IC50 (RPMI-8226 [1]): 120 ± 10 nM | Induction of RPMI-8226 cells apoptosis (RPMI-8226 cells): 85.3% | half-life at 0.5 μM [2]: 14.5 h | GI50 (HL60): 440 nM | GI50 (K-562): 320 nM | GI50 (RPMI-8226 [3]): 100 nM | GI50 (SR): 100 nM | GI50 (EKVX): 780 nM | GI50 (NCI-H522): 100 nM | GI50 (HCT-15): 690 nM | GI50 (SNB-19): 1000 nM | GI50 (LOX IMVI): 690 nM | GI50 (MALME-3M): 250 nM | GI50 (SK-MEL-2): 250 nM | GI50 (UACC-257): 360 nM | GI50 (OVCAR-3): 420 nM
